Laboratory results: ChEMBL document CHEMBL1156597, “Structure-activity relationship of kahalalide F synthetic analogues” (J Med Chem, 2008)

What was measured:
[1] = Cytotoxicity against human HeLa-APL cells after 48 hrs by SRB assay; assay type: functional
How it was run: (§1)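 Cells grown in RPMI 1640 with 10% FBS and penicillin/streptomycin at 37 °C and 5% CO₂, trypsinized, then seeded at 5 × 10³/well. After 18 h drug-free attachment, samples in DMSO/EtOH/PBS (0.5:0.5:99) were added for 48 h continuous exposure. Cells were fixed with cold TCA (1 h, 4 °C) and stained with SRB (10 min). Tris-solubilized stain read at 490 nm. Triplicate wells, mean ± SD; GI₅₀ derived.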

[2] = Cytotoxicity against human IGROV cells after 48 hrs by SRB assay; assay type: functional; conditions: for CC50: read-out: LC50 (the source's name); how it was run: as §1
DU-145 = assay: Cytotoxicity against human DU145 cells after 48 hrs by SRB assay; assay type: functional, cell-based; conditions: Homo sapiens, DU-145, 48 h; for CC50: read-out: LC50 (the source's name); for GI50: read-out: GI50; how it was run: as §1
A549 = assay: Cytotoxicity against human A549 cells after 48 hrs by SRB assay; assay type: functional, cell-based; conditions: Homo sapiens, A549, 48 h; how it was run: as §1
HeLa = assay: Cytotoxicity against human HeLa cells after 48 hrs by SRB assay; assay type: functional; conditions: for CC50: read-out: LC50 (the source's name); how it was run: as §1
K562 = assay: Cytotoxicity against human K562 cells after 48 hrs by SRB assay; assay type: functional; conditions: K562, 48 h; for CC50: read-out: LC50 (the source's name); how it was run: as §1
SK-MEL-28 = assay: Cytotoxicity against human SK-MEL-28 cells after 48 hrs by SRB assay; assay type: functional, cell-based; conditions: Homo sapiens, SK-MEL-28, 48 h; for CC50: read-out: LC50 (the source's name); how it was run: as §1
LNCaP = assay: Cytotoxicity against human LNcaP cells after 48 hrs by SRB assay; assay type: functional; conditions: for CC50: read-out: LC50 (the source's name); how it was run: as §1
SK-BR-3 = assay: Cytotoxicity against human SKBR3 cells after 48 hrs by SRB assay; assay type: functional; conditions: SK-BR-3, 48 h; for CC50: read-out: LC50 (the source's name); for GI50: read-out: GI50; how it was run: as §1
LoVo = assay: Cytotoxicity against human LoVo cells after 48 hrs by SRB assay; assay type: functional; conditions: for CC50: read-out: LC50 (the source's name)
[3] = Cytotoxicity against human IGROV-ET cells after 48 hrs by SRB assay; assay type: functional; conditions: for CC50: read-out: LC50 (the source's name); how it was run: as §1
PANC-1 = assay: Cytotoxicity against human PANC1 cells after 48 hrs by SRB assay; assay type: functional; conditions: PANC-1, 48 h; for CC50: read-out: LC50 (the source's name); how it was run: as §1
HT-29 = assay: Cytotoxicity against human HT29 cells after 48 hrs by SRB assay; assay type: functional, cell-based; conditions: Homo sapiens, HT-29, 48 h; for CC50: read-out: LC50 (the source's name); how it was run: as §1

SMILES	LC50 (concentration giving 50% net cell kill) [1]	CC50 [2]	CC50 (DU-145)	LC50 (A549)	CC50 (HeLa)	CC50 (K562)	CC50 (SK-MEL-28)	GI50 (LNCaP)	TGI (LNCaP)	CC50 (LNCaP)	CC50 (SK-BR-3)	CC50 (LoVo)	CC50 [3]	CC50 (PANC-1)	CC50 (HT-29)	GI50 (A549; read-out: GI50)	GI50 (SK-MEL-28; read-out: GI50)	GI50 [1]	TGI [1]	TGI (DU-145)	further results
C/C=C1\NC(=O)[C@H](Cc2ccccc2)NC(=O)[C@@H](C(C)C)NC(=O)[C@@H]([C@H](C)CC)NC(=O)[C@H](NC(=O)[C@H](NC(=O)[C@H](CCCN)NC(=O)[C@H]2CCCN2C(=O)[C@H](NC(=O)[C@H](CCC(N)=O)NC(=O)[C@@H](NC(=O)[C@H](NC(=O)CCCC(C)C)C(C)C)[C@@H](C)O)C(C)C)[C@H](C)CC)[C@H](C)OC(=O)[C@H](C(C)C)NC1=O	1300 nM	619 nM	1620 nM	1870 nM	1020 nM	2390 nM	1410 nM	3120 nM	3170 nM	1510 nM	2720 nM	4690 nM	689 nM	2480 nM	869 nM	–	–	–	–	–	–
C/C=C1\NC(=O)[C@H](Cc2ccccc2)NC(=O)[C@@H](C(C)C)NC(=O)[C@@H]([C@H](C)CC)NC(=O)[C@H](NC(=O)[C@H](NC(=O)[C@H](CCCN)NC(=O)[C@H]2CCCN2C(=O)[C@H](NC(=O)[C@@H](NC(=O)[C@@H](NC(=O)[C@H](NC(=O)CCCNC(=N)N)C(C)C)[C@@H](C)O)C(C)C)C(C)C)[C@H](C)CC)[C@H](C)OC(=O)[C@H](C(C)C)NC1=O	1310 nM	624 nM	1630 nM	1890 nM	1030 nM	2410 nM	1430 nM	3930 nM	3200 nM	1520 nM	2750 nM	4740 nM	695 nM	2510 nM	877 nM	–	–	–	–	–	–
C/C=C1\NC(=O)[C@H](Cc2ccccc2)NC(=O)[C@@H](C(C)C)NC(=O)[C@@H]([C@H](C)CC)NC(=O)[C@H](NC(=O)[C@H](NC(=O)[C@H](CCCN)NC(=O)[C@H]2CCCN2C(=O)[C@H](NC(=O)[C@@H](NC(=O)[C@@H](NC(=O)[C@H](NC(=O)CCCCCCCCCCCCCCCCCCC)C(C)C)[C@@H](C)O)C(C)C)C(C)C)[C@H](C)CC)[C@H](C)OC(=O)[C@H](C(C)C)NC1=O	2030 nM	1230 nM	2030 nM	383 nM	477 nM	910 nM	432 nM	–	–	296 nM	865 nM	960 nM	1210 nM	423 nM	877 nM	1880 nM	1890 nM	–	–	–	GI50 (A549): 850 nM; GI50 (SK-MEL-28): 905 nM
C/C=C1\NC(=O)[C@H](Cc2ccccc2)NC(=O)[C@@H](C(C)C)NC(=O)[C@@H]([C@H](C)CC)NC(=O)[C@H](NC(=O)[C@H](NC(=O)[C@H](CCCN)NC(=O)[C@H]2CCCN2C(=O)[C@H](NC(=O)[C@@H]2CCCN2C(=O)[C@@H](NC(=O)[C@H](NC(=O)CCCC(C)C)C(C)C)[C@@H](C)O)C(C)C)[C@H](C)CC)[C@H](C)OC(=O)[C@H](C(C)C)NC1=O	1320 nM	632 nM	1650 nM	1910 nM	1040 nM	2440 nM	1440 nM	347 nM	3240 nM	1540 nM	2780 nM	4790 nM	703 nM	2540 nM	887 nM	–	–	–	–	–	–
C/C=C1\NC(=O)[C@H](Cc2ccccc2)NC(=O)[C@@H](C(C)C)NC(=O)[C@@H]([C@H](C)CC)NC(=O)[C@H](NC(=O)[C@H](NC(=O)[C@H](CCCN)NC(=O)[C@H]2CCCN2C(=O)[C@H](NC(=O)[C@H](NC(=O)[C@@H](NC(=O)[C@H](NC(=O)CCCC(C)C)C(C)C)[C@@H](C)O)C(C)C)C(C)C)[C@H](C)CC)[C@H](C)OC(=O)[C@H](C(C)C)NC1=O	1320 nM	631 nM	1650 nM	1910 nM	1040 nM	2430 nM	1440 nM	2440 nM	3230 nM	1540 nM	2310 nM	3110 nM	702 nM	2530 nM	886 nM	5090 nM	–	3400 nM	3040 nM	3800 nM	GI50 (DU-145): 3130 nM; TGI (A549): 4230 nM; GI50 (K562): 4290 nM; TGI (K562): 4830 nM; TGI (SK-BR-3): 3230 nM; GI50 (SK-BR-3): 3690 nM; GI50 (LoVo): 3310 nM; TGI (LoVo): 3210 nM; GI50 (PANC-1): 4430 nM; TGI (PANC-1): 4920 nM; GI50 (HT-29): 4840 nM; TGI (HT-29): 3930 nM
C/C=C1\NC(=O)[C@H](Cc2ccccc2)NC(=O)[C@@H](C(C)C)NC(=O)[C@@H]([C@H](C)CC)NC(=O)[C@H](NC(=O)[C@H](NC(=O)[C@H](CCCN)NC(=O)[C@H]2CCCN2C(=O)[C@H](NC(=O)[C@H](C)NC(=O)[C@@H](NC(=O)[C@H](NC(=O)CCCC(C)C)C(C)C)[C@@H](C)O)C(C)C)[C@H](C)CC)[C@H](C)OC(=O)[C@H](C(C)C)NC1=O	1350 nM	533 nM	1680 nM	1940 nM	1060 nM	2480 nM	1470 nM	2800 nM	3300 nM	1570 nM	2170 nM	2990 nM	599 nM	2580 nM	665 nM	3730 nM	3450 nM	3270 nM	3100 nM	3870 nM	GI50 [2]: 934 nM; GI50 ([2]; read-out: GI50): 2000 nM; GI50 (DU-145): 3900 nM; TGI (A549): 4310 nM; GI50 (HeLa): 3100 nM; TGI (HeLa): 2830 nM; GI50 (K562): 4320 nM; TGI (K562): 4930 nM; TGI (SK-MEL-28): 3070 nM; TGI (SK-BR-3): 2960 nM; GI50 (SK-BR-3): 3250 nM; GI50 (LoVo): 2680 nM; TGI (LoVo): 2830 nM; GI50 [3]: 863 nM; GI50 ([3]; read-out: GI50): 1250 nM
C/C=C1\NC(=O)[C@H](Cc2ccccc2)NC(=O)[C@@H](C(C)C)NC(=O)[C@@H]([C@H](C)CC)NC(=O)[C@H](NC(=O)[C@H](NC(=O)[C@H](CCCN)NC(=O)[C@H]2CCCN2C(=O)[C@H](NC(=O)[C@@H](NC(=O)[C@@H](NC(=O)[C@H](NC(=O)c2ccccc2)C(C)C)[C@@H](C)O)C(C)C)C(C)C)[C@H](C)CC)[C@H](C)OC(=O)[C@H](C(C)C)NC1=O	834 nM	3910 nM	1040 nM	1120 nM	732 nM	2450 nM	901 nM	1190 nM	1370 nM	1540 nM	1390 nM	573 nM	436 nM	2540 nM	508 nM	1320 nM	1120 nM	1040 nM	934 nM	1120 nM	GI50 [2]: 565 nM; GI50 ([2]; read-out: GI50): 997 nM; GI50 (DU-145): 1210 nM; TGI (A549): 1220 nM; GI50 (HeLa): 1210 nM; TGI (HeLa): 945 nM; GI50 (K562): 431 nM; TGI (K562): 1510 nM; TGI (SK-MEL-28): 1010 nM; TGI (SK-BR-3): 1360 nM; GI50 (SK-BR-3): 874 nM; GI50 (LoVo): 353 nM; TGI (LoVo): 423 nM; GI50 [3]: 521 nM; GI50 ([3]; read-out: GI50): 627 nM; GI50 (PANC-1): 5380 nM; TGI (PANC-1): 4940 nM
C/C=C1\NC(=O)[C@H](Cc2ccccc2)NC(=O)[C@@H](C(C)C)NC(=O)[C@@H]([C@H](C)CC)NC(=O)[C@H](NC(=O)[C@H](NC(=O)[C@H](CCCN)NC(=O)[C@H]2CCCN2C(=O)[C@H](NC(=O)[C@@H](NC(=O)[C@@H](NC(=O)[C@@H](Cc2ccccc2)NC(=O)CCCC(C)C)[C@@H](C)O)C(C)C)C(C)C)[C@H](C)CC)[C@H](C)OC(=O)[C@H](C(C)C)NC1=O	1280 nM	449 nM	1600 nM	1840 nM	1010 nM	2360 nM	1400 nM	2280 nM	3130 nM	1490 nM	1670 nM	2800 nM	680 nM	2450 nM	5590 nM	2650 nM	2640 nM	179 nM	1700 nM	3680 nM	GI50 [2]: 862 nM; GI50 ([2]; read-out: GI50): 2010 nM; GI50 (DU-145): 3900 nM; TGI (A549): 2750 nM; GI50 (HeLa): 2210 nM; TGI (HeLa): 2690 nM; GI50 (K562): 3400 nM; TGI (K562): 4680 nM; TGI (SK-MEL-28): 2920 nM; TGI (SK-BR-3): 2190 nM; GI50 (SK-BR-3): 2340 nM; GI50 (LoVo): 2620 nM; TGI (LoVo): 2710 nM; TGI [3]: 1730 nM; GI50 ([3]; read-out: GI50): 2240 nM; GI50 (PANC-1): 5440 nM; TGI (PANC-1): 4760 nM
